Screening data (PubChem BioAssay)
hERG rescue = hERG rescue from dofetilide block, primary screen, cell-based, CHO-hERG, FluxOR thallium flux, dofetilide IC70 | AID 1511, 2009 | Voltage-gated inwardly rectifying potassium channel KCNH2 (Homo sapiens), Q12809 | actives 0.51% (n = 310,000) | activation (rescue from dofetilide block), less the hit threshold, % at 10 µM | dofetilide IC70 present;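 active = activation above the mean of controls blocked by dofetilide plus 5 SD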;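 note: thallium influx through hERG after potassium depolarization seen as dye fluorescence rise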
Target sequence (Q12809 whole entry, looked up): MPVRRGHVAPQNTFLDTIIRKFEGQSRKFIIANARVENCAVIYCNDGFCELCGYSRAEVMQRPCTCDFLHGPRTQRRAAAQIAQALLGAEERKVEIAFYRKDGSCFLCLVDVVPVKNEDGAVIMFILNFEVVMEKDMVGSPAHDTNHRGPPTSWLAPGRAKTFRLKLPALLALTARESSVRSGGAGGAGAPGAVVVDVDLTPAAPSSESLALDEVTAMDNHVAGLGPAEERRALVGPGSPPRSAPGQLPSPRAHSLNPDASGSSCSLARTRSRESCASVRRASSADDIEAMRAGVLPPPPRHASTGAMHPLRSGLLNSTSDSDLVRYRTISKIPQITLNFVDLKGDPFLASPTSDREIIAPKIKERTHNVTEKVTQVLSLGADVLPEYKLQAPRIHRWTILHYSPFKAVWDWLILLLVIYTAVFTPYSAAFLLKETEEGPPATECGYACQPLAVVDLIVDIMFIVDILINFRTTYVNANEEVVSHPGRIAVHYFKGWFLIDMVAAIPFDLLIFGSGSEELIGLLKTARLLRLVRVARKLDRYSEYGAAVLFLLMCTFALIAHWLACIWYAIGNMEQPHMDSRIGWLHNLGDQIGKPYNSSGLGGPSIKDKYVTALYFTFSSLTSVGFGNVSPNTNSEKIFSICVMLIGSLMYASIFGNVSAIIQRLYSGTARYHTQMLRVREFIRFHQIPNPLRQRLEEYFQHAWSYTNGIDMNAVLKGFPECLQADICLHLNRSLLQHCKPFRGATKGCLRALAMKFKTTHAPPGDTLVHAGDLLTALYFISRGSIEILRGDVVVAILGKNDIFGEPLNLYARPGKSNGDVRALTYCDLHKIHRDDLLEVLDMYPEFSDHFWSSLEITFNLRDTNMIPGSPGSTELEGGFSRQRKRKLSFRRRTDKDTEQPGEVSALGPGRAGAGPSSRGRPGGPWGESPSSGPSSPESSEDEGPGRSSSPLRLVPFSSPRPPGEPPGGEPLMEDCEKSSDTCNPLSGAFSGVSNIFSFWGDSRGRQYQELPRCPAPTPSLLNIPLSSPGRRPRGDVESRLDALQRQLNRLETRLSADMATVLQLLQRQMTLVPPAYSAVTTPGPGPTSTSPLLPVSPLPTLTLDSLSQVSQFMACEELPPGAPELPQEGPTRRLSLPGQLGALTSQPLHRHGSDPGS
KCNQ1 block = inhibitors of human KCNQ1 channel, primary screen, cell-based, thallium flux, high-throughput. CHO-K1 KCNQ1, FluxOR thallium flux fluorescence; active compounds read high. B-score at 10 µM. actives 1.3% (n = 310,000). AID 2642, 2010;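 active = compounds whose thallium flux B-score, printed positive for inhibition, exceeds three library SD while starting fluorescence stays within three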;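 note: channel opened by potassium depolarization with thallium stimulus after 20 min compound exposure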
KCNQ1 pot = potentiators or activators of KCNQ1 channel, primary screen, cell-based, thallium flux, high-throughput; Potassium voltage-gated channel subfamily KQT member 1 (Homo sapiens), P51787; CHO-K1 KCNQ1, thallium flux FluxOR fluorescence; active compounds read high; B-score at 10 µM; actives 0.35% (n = 310,000);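 active = fluorescence ratio B-score, a plate-corrected score, at least three library SD, with initial intensity B-score within 5 SD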
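Test system: CHO-K1 cells stably expressing KCNQ1 / Medium: assay buffer / Also added: depolarizing K+/Tl+ stimulus, K2SO4 and Tl2SO4 each 12.5 mM in 5x stock / Incubation: 90 min dye loading and 20 min compound exposure, both at room temperature / Signal: thallium influx via FluxOR fluorescence, kinetic imaging / Evaluation: B score of baseline-normalized fluorescence ratio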
KCNK9 inh = KCNK9 potassium channel inhibitors, primary screen, HEK293 cells, thallium flux | FluxOR thallium flux fluorescence; active compounds read low | Potassium channel subfamily K member 9 (Homo sapiens), Q9NPC2 | actives 1.2% (n = 310,000) | B-score at 10 µM;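 active = ratio B-score over 3 SD below the library mean, with starting fluorescence within 5 SD of its mean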;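 note: negative B-score means less thallium flux so channel inhibition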
KCC2 mod = KCC2 cotransporter modulators, thallium flux, primary screen, cell-based, HEK293 KCC2, FluoZin-2 fluorescence, MLSMR | Solute carrier family 12 member 5 (Homo sapiens), Q9H2X9 | KCC2 cells, thallium flux FluoZin-2 fluorescence | B-score of Tl+ flux slope (higher = more flux/activation; lower = inhibition) at 10 µM | actives 2.2% (n = 190,000) | AID 1456, 2008;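 active = thallium flux slope and its plate-corrected score both differing from the plate sample mean at a set confidence after two filtering rounds, in either direction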;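 note: slope of fluorescence scaled to starting intensity during 10 to 20 s after thallium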
KCNK3 inh = human KCNK3 channel inhibitors, primary screen, CHO cells, FluxOR thallium flux, B-score | FluxOR fluorescence; active compounds read low | actives 0.84% (n = 340,000) | AID 602410, 2012 | B-score at 10 µM | Potassium channel subfamily K member 3 (Homo sapiens), O14649;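 active = B-score under library mean minus 4 SD, starting fluorescence ratio at most library mean plus 5 SD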;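 note: more negative B-score means stronger inhibition of thallium flux through KCNK3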
Active calls of the source: *; i = inactive; . = no result given. Hits are enriched below; roughly 4.1% of the tested compounds scored in any of these assays.

SMILES	hERG rescue	KCNQ1 block	KCNQ1 pot	KCNK9 inh	KCC2 mod	KCNK3 inh
COc1cc(NC(=O)c2cccc3c2C(=O)N(C2CCCCC2)C3)cc(OC)c1OC	-26	i	i	i	.	i
CCN1C[C@@H]2[C@@H]3C(=O)N(Cc4ccccc4)C(=O)[C@@H]3[C@](CC)(C(=O)OC)N2C1=NCc1ccccc1	.	.	.	.	.	i
Cc1c(C(=O)O)c(=S)sn1CCOc1ccccc1	-6	i	i	i	-2.5*	i
O=c1c2ccc(Cl)cc2nc(-c2cccc(C(F)(F)F)c2)n1O	75*	i	136*	i	.	i
COc1cccc(OC)c1/C(O)=C(\C#N)c1nc2ccccc2[nH]1	-3	i	i	-7.7*	0.065	i
CCOC(=O)N1CCC2(CC1)C(C#N)=C(N)Oc1c2c(C)nn1-c1cccc(Cl)c1	-19	6*	i	i	-0.34	i
N#CCSc1nnc(COc2cccc3ccccc23)n1-c1ccccc1	-15	i	i	i	.	i
COc1cccc(NC(=O)C(Cc2ccccc2)n2cccc2)c1 (centres undefined)	-14	i	i	i	0.65	i
CC1CC(C)CN(c2ccc(C(=O)OCC(=O)NC3CCCc4ccccc43)cc2[N+](=O)[O-])C1 (centres undefined)	-13	i	i	-6.7*	0.72	i
CS(=O)(=O)C1=NSC2=NC(=O)/C(=C\c3cccn3-c3ccc(Cl)cc3)C(=N)N21	-16	7*	i	i	-2.6	i
O=C(CN1C(=O)NC2(CCCCCC2)C1=O)NCc1ccc(Cl)cc1	.	.	.	.	.	i
COc1cccc(OC)c1C(=O)NC(=S)N1CCN(c2ccc(C(F)(F)F)cc2[N+](=O)[O-])CC1	11*	i	i	i	-1.9	i
O=C(NC(=S)NC1CCCCCC1)c1cncc(Br)c1	-1	i	i	i	48*	i
CC1CN=C(c2ccccc2)O1 (centres undefined)	.	.	.	.	.	i
CC(=O)OCC1OC(OC(C)=O)C(NC(=O)Cc2ccccc2)C(OC(C)=O)C1OC(C)=O (centres undefined)	-4	i	i	i	-0.55	i
Cc1ccc(Nc2cc(C)nn2-c2nc(C)cc(=O)[nH]2)cc1	20*	i	32*	i	.	i
CCN(C[C@H]1N[C@@](C)(C(=O)OC)[C@H]2C(=O)N(Cc3ccccc3)C(=O)[C@@H]12)C(=O)Nc1ccc(C)cc1	.	.	.	.	.	i
Cc1ccc(S(=O)(=O)N2CCCC2C(=O)NCc2ccc3c(c2)OCO3)cc1 (centres undefined)	9.9*	i	i	i	-1.1	i
COC(=O)CNC(c1ccccc1Cl)c1cc(Br)ccc1NS(=O)(=O)c1ccc(C)cc1 (centres undefined)	-13	i	i	-6.8*	0.14	i
O=C(/C=C/c1ccccc1Cl)N(Cc1cccs1)C1CCS(=O)(=O)C1 (centres undefined)	-6	i	i	-7.5*	-1.6	i
Cc1ccc(NC(=O)C(C)N=C2NS(=O)(=O)c3ccccc32)cc1F (centres undefined)	-6	i	i	i	-0.3	i
CCOC(=O)C(=O)Cc1cccnn1	.	.	.	.	.	i
CCOC(=O)c1cnc(COc2ccc(OC)cc2)[nH]c1=O	-5	i	i	i	0.41	i
O=C(Cc1ccccc1)Nc1ccc(Cl)cn1	-5	i	i	i	.	i
Clc1ccc(/C(Cc2nc3ccccc3[nH]2)=N\Nc2ccccc2)cc1	-15	9*	i	-7.2*	0.83	i
SMILES	hERG rescue	KCNQ1 block	KCNQ1 pot	KCNK9 inh	KCC2 mod	KCNK3 inh
S=C(NCCc1ccccc1)N1CCn2cccc2C1c1cccnc1 (centres undefined)	-12	i	15*	i	0.51	i
CN(c1ccccc1)S(=O)(=O)c1ccc(Cl)c(C(=O)NCc2ccccc2CN2CCCC2)c1	.	.	.	.	.	i
CC(C)Cc1ccc(CN2CCCC(NC(=O)c3cccc(-n4cnnc4)c3)C2)cc1 (centres undefined)	-19	i	i	i	.	i
O=C(CSc1nc2ccccc2c(=O)[nH]1)Nc1ccc(C(=O)O)cc1	-10	i	i	i	0.32	i
COc1c(Cl)cc(Cl)cc1C(=O)Nc1ccc(C(=O)O)cc1	-4	i	i	i	.	i
C/C(N)=C(/C#N)C(=O)CSc1nc2cc(Cl)ccc2c(=O)n1-c1ccc(C)cc1	-12	i	i	i	8.7*	i
Oc1cccc2c(NC(=S)Nc3ccc(SC(F)F)cc3)cccc12	-11	11*	i	i	0.43	i
COc1ccc(-c2csc3nc(C)nc(N4CCC(C)CC4)c23)cc1OC	0	i	i	i	0.59	i
CCOC(=O)c1sc(NC(=S)NC(=O)c2ccco2)nc1C	8.9*	i	9*	i	47*	i
CCOC(=O)[C@@H]1[C@H]2COc3cc(OC)ccc3[C@@H]2N2C(=O)N(c3ccc(F)cc3)C(=O)[C@@]12C	.	.	.	.	.	i
O=C(CSc1cccc2cccnc12)Nc1cc(C(=O)O)cc(C(=O)O)c1	-6	i	i	i	.	i
CCCCOC(=O)c1ccc(NC(=O)/C=C/c2cccs2)cc1	-14	13*	i	i	2	i
CC1CCN(C(=O)/C(=C/c2ccccc2Cl)c2ccccc2)CC1	-12	i	i	-6.7*	-1.3	i
COc1ccc(/C=N/NC(=O)C(=O)/C=C2\NC3(CCCC3)Cc3ccccc32)cc1	-6	i	i	-6.6*	-0.67	i
CC(c1cccs1)N(Cc1ccco1)C(=S)Nc1ccc(F)c(Cl)c1 (centres undefined)	-15	10*	i	i	-0.19	i
Cc1cc(C(=O)COC(=O)c2nn(C)c(=O)c3ccccc23)c(C)n1C	.	.	.	.	.	i
CCn1c(SCc2ccc(C(=O)OC)o2)nc2sc3c(c2c1=O)CCCC3	-6	i	i	-7.9*	2.4	i
CCOC(=O)c1ccc(CNC(=O)c2cc(COc3ccccc3SC)on2)o1	-8	i	i	i	.	i
CCc1c(C)sc2nc(C(C)C)nc(SCC(=O)N3CCc4ccccc4C3)c12	-7	9*	i	i	.	.
